Active and inactive are the calls of the source. The calls are words filed in the database; no cut-off is given here.

Here are results for two molecules from ChEMBL document CHEMBL1155469, “Peptide nucleic acids conjugated to short basic peptides show improved pharmacokinetics and antisense activity in adipose tissue” (J Med Chem, 2010).

The test system of data set [1] is Mus musculus. Nature of the data set: Inhibition of PTEN expression in Balb/C mouse kidney assessed as increase in mRNA levels at 8.25 mg/kg, ip administered thrice a week for 2 weeks measured 48 hrs after last dose […]. Format: functional, organism-based. Details: dose 8.25 mg/kg. An outline of the steps:
(§1)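 Male Balb/c mice, n=4 per group, dosed i.p. in PBS and sacrificed 48 h after last dose. Liver, kidney and adipose tissue homogenised at once in 4 M guanidine isothiocyanate, 25 mM EDTA, 50 mM Tris-HCl pH 6. RNA purified on columns and run by fluorescence-based quantitative RT-PCR. Target transcript levels normalised to cyclophilin A and expressed relative to saline-treated controls.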
Background: A western blot detects proteins with antibodies after separation by electrophoresis.

For data set [2], the system named is Mus musculus. Description: Inhibition of PTEN expression in Balb/C mouse liver assessed as increase in mRNA levels at 8.25 mg/kg, ip administered thrice a week for 2 weeks measured 48 hrs after last dose […]. Format: functional, organism-based. Set-up: dose 8.25 mg/kg. An outline of the steps:
as §1

In data set [3] the test system is Mus musculus. Description: Acute toxicity in Balb/C mouse assessed as necrosis in kidney at 8.5 mg/kg, ip administered thrice a week for 2 weeks measured 48 hrs after last dose. Type of data set: organism-based. Set-up: dose 8.5 mg/kg, route intraperitoneal. The following applies: in vivo. In a few lines: (§2)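 Male Balb/c mice aged 6–8 weeks, n=4 per group, dosed i.p. with compound suspended in PBS and filter sterilized, 10 ul/g body weight. Body weight tracked throughout the live phase. Under isoflurane anaesthesia, terminal cardiac-puncture bleed; serum taken for transaminases and other chemistries. Sacrifice by cervical dislocation 48 h after last dose, with liver and spleen weighed at necropsy. Kidneys examined by histopathology.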

The subject of data set [4] is Mus musculus. Description: Acute toxicity in Balb/C mouse assessed as necrosis in kidney at 33 mg/kg, ip administered thrice a week for 2 weeks measured 48 hrs after last dose. Format: organism-based. The following applies: in vivo. Details: dose 33 mg/kg, route intraperitoneal. An outline of the steps: as §2
For data set [5], the system named is Mus musculus. Description: Acute toxicity in Balb/C mouse assessed as reduction in body weight at 8.5 mg/kg, ip administered thrice a week for 2 weeks measured 48 hrs after last dose. Format: organism-based. Details: dose 8.5 mg/kg, route intraperitoneal. The following applies: in vivo. An outline of the steps:
as §2

In data set [6] the test system is Mus musculus. Nature of the data set: Inhibition of PTEN expression in Balb/C mouse kidney assessed as increase in mRNA levels at 33 mg/kg, ip administered as single dose measured 48 hrs after last dose […]. Type of data set: functional, organism-based. Set-up: dose 33 mg/kg. An outline of the steps: as §1
Data set [7] relates to Mus musculus. Description: Acute toxicity in Balb/C mouse assessed as reduction in body weight at 33 mg/kg, ip administered thrice a week for 2 weeks measured 48 hrs after last dose. Format: organism-based. Details: dose 33 mg/kg, route intraperitoneal. The following applies: in vivo. In a few lines:
as §2

In data set [8] the test system is Mus musculus. Nature of the data set: Inhibition of PTEN expression in Balb/C mouse adipose tissue assessed as increase in mRNA levels at 8.25 mg/kg, ip administered thrice a week for 2 weeks measured 48 hrs after last dose by […]. Details: dose 8.25 mg/kg. Format: functional, organism-based. In a few lines:
as §1

Data set [9] deals with Mus musculus. Nature of the data set: Acute toxicity in Balb/C mouse assessed as change in body weight at 37 mg/kg, ip administered thrice a week for 2 weeks measured 48 hrs after last dose. Type of data set: organism-based. Set-up: dose 37 mg/kg, route intraperitoneal. The following applies: in vivo. An outline of the steps: as §2
Data set [10] has as its system Mus musculus. Nature of the data set: Toxicity in Balb/C mouse assessed as change in serum ALT levels at 10 to 40 mg/kg, ip administered thrice a week for 2 weeks measured 48 hrs after last dose. Type of data set: organism-based. Particulars: in vivo. Details: dose 10-40 mg/kg, route intraperitoneal. In a few lines:
(§3)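 Male Balb/c mice, 6–8 wk, n=4/group, received compound i.p. in PBS (10 ul/g) 3x/wk for 2 wk. Body weight was monitored throughout. At 48 h after the last dose, mice were anesthetized with isoflurane and bled by cardiac puncture. Serum AST, ALT, BUN, bilirubin, glucose and triglycerides were compared with the saline group. ALT rise below 2x normal was counted as absent.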

Data set [11] has as its system Mus musculus. Description: Acute toxicity in Balb/C mouse assessed as change in organ weight at 25 mg/kg, ip administered BID for 5 days measured 48 hrs after last dose. Details: dose 25 mg/kg, route intraperitoneal. Type of data set: organism-based. Particulars: in vivo. An outline of the steps:
as §2

The subject of data set [12] is Mus musculus. Nature of the data set: Inhibition of PTEN expression in ip dosed Balb/C mouse white adipose tissue assessed as reduction of full length transcript administered thrice a week for 2 weeks measured 48 hrs after last dose […]. Format: functional, organism-based.
Data set [13] deals with Mus musculus. Description: Toxicity in Balb/C mouse assessed as change in serum bilirubin levels at 10 to 40 mg/kg, ip administered thrice a week for 2 weeks measured 48 hrs after last dose. Format: organism-based. Details: dose 10-40 mg/kg, route intraperitoneal. Particulars: in vivo. An outline of the steps: as §3
Data set [14] relates to Mus musculus. Description: Toxicity in Balb/C mouse assessed as change in serum AST levels at 10 to 40 mg/kg, ip administered thrice a week for 2 weeks measured 48 hrs after last dose. The following applies: in vivo. Format: organism-based. Set-up: dose 10-40 mg/kg, route intraperitoneal. In a few lines: as §3
Data set [15] relates to Mus musculus. Nature of the data set: Acute toxicity in Balb/C mouse assessed as change in body weight at 25 mg/kg, ip administered BID for 5 days measured 48 hrs after last dose. Set-up: dose 25 mg/kg, route intraperitoneal. Type of data set: organism-based. Particulars: in vivo. An outline of the steps: as §2
Data set [16] concerns Mus musculus. Description: Acute toxicity in Balb/C mouse assessed as change in serum chemistry at 25 mg/kg, ip administered BID for 5 days measured 48 hrs after last dose. Particulars: in vivo. Format: organism-based. Set-up: dose 25 mg/kg, route intraperitoneal. An outline of the steps:
as §2

Data set [17] relates to Mus musculus. Description: Toxicity in Balb/C mouse assessed as change in blood urea nitrogen levels at 10 to 40 mg/kg, ip administered thrice a week for 2 weeks measured 48 hrs after last dose. Format: organism-based. Particulars: in vivo. Details: dose 10-40 mg/kg, route intraperitoneal. An outline of the steps:
as §3

For data set [18], the system named is Mus musculus. Description: Toxicity in Balb/C mouse assessed as change in serum glucose levels at 10 to 40 mg/kg, ip administered thrice a week for 2 weeks measured 48 hrs after last dose. Type of data set: organism-based. Details: dose 10-40 mg/kg, route intraperitoneal. Particulars: in vivo. An outline of the steps:
as §3

The test system of data set [19] is Mus musculus. Description: Inhibition of PTEN expression in Balb/C mouse kidney assessed as reduction of full length transcript at 40 mg/kg, ip administered thrice a week for 2 weeks measured 48 hrs after last dose […]. Type of data set: functional. Particulars: route intraperitoneal. Set-up: scale not given: the % may be the effect or the level left.
Data set [20] relates to Mus musculus. Nature of the data set: Acute toxicity in Balb/C mouse assessed as change in organ weight at 37 mg/kg, ip administered thrice a week for 2 weeks measured 48 hrs after last dose. Set-up: dose 37 mg/kg, route intraperitoneal. Particulars: in vivo. Type of data set: organism-based. In a few lines:
as §2

Data set [21] relates to Mus musculus. Description: Inhibition of PTEN expression in ip dosed Balb/C mouse white adipose tissue assessed as upregulation of isoform lacking exon administered thrice a week for 2 weeks measured 48 hrs after last dose […]. Format: functional, organism-based.
Data set [22] deals with Mus musculus. Nature of the data set: Toxicity in Balb/C mouse assessed as change in serum triglyceride levels at 10 to 40 mg/kg, ip administered thrice a week for 2 weeks measured 48 hrs after last dose. The following applies: in vivo. Type of data set: organism-based. Set-up: dose 10-40 mg/kg, route intraperitoneal. In a few lines:
as §3

Data set [23] has as its system Mus musculus. Description: Toxicity in Balb/C mouse assessed as change in body weight at 10 to 40 mg/kg, ip administered thrice a week for 2 weeks measured 48 hrs after last dose. Format: organism-based. Set-up: dose 10-40 mg/kg, route intraperitoneal. Particulars: in vivo. In a few lines: as §3
Data set [24] concerns Mus musculus. Description: Acute toxicity in Balb/C mouse assessed as change in serum chemistry at 37 mg/kg, ip administered thrice a week for 2 weeks measured 48 hrs after last dose. Format: organism-based. Details: dose 37 mg/kg, route intraperitoneal. Particulars: in vivo. In a few lines:
as §2

In data set [25] the test system is Mus musculus. Nature of the data set: Toxicity in Balb/C mouse assessed as increase in spleen weight at 40 mg/kg, ip administered thrice a week for 2 weeks measured 48 hrs after last dose. Set-up: dose 40 mg/kg, route intraperitoneal. Particulars: in vivo. Format: organism-based. An outline of the steps: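 Male Balb/c mice, 6–8 wk, n=4/group, were dosed i.p. in PBS 3x/wk for 2 wk at 40 mg/kg. They were killed by cervical dislocation 48 h after the last dose. Spleen weight was taken at necropsy and compared with the saline-treated group.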

Data set [26] has as its system Mus musculus. Nature of the data set: Inhibition of PTEN expression in Balb/C mouse liver at 10 to 40 mg/kg, ip administered thrice a week for 2 weeks measured 48 hrs after last dose by Western blot analysis. Format: functional, organism-based. In a few lines: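 Male Balb/c mice, 6–8 wk, n=4/group, dosed i.p. in PBS 3x/wk for 2 wk and killed 48 h after the last dose. Tissue was homogenized in RIPA buffer with protease inhibitors, and protein was measured by Lowry assay. Lysates were run on 10% PAGE and blotted to PVDF. Blots were probed with rabbit anti-PTEN (1:1000) and HRP anti-rabbit (1:2500), with ECL detection.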

The subject of data set [27] is Mus musculus. Description: Inhibition of PTEN expression in Balb/C mouse kidney assessed as upregulation of isoform lacking exon at 40 mg/kg, ip administered thrice a week for 2 weeks measured 48 hrs after last dose […]. Type of data set: functional. Set-up: scale not given: the % may be the effect or the level left. Particulars: route intraperitoneal.

As for `Cc1cn(CC(=O)N(CCNC(=O)CN(CCNC(=O)[C@H](CCCCN)N(CCNC(=O)CNC(=O)[C@@H](CCCCN)NC(=O)[C@@H](CCCCN)NC(=O)[C@@H](C)NC(=O)[C@@H](CC(C)C)NC(=O)[C@@H](CCCCN)NC(=O)[C@@H](CC(C)C)NC(=O)[C@@H](C)NC(=O)[C@@H](C)NC(=O)[C@@H](CCCCN)NC(=O)[C@@H](CC(C)C)NC(=O)[C@@H](CC(C)C)NC(=O)[C@@H](CCCCN)NC(=O)[C@H](N)CCCCN)C(=O)Cn2cc(C)c(=O)[nH]c2=O)C(=O)Cn2ccc(N)nc2=O)CC(=O)NCCN(CC(=O)NCCN(CC(=O)NCCN(CC(=O)NCCN(CC(=O)NCCN(CC(=O)NCCN(CC(=O)NCCN(CC(=O)NCCN(CC(=O)NCCN(CC(=O)NCCN(CC(=O)NCCN(CC(=O)NCCN(CC(=O)NCCN(CC(=O)N[C@@H](CCCCN)C(N)=O)C(=O)Cn2cnc3c(N)ncnc32)C(=O)Cn2ccc(N)nc2=O)C(=O)Cn2cnc3c(N)ncnc32)C(=O)Cn2cc(C)c(=O)[nH]c2=O)C(=O)Cn2ccc(N)nc2=O)C(=O)Cn2cc(C)c(=O)[nH]c2=O)C(=O)Cn2cnc3c(N)ncnc32)C(=O)Cn2ccc(N)nc2=O)C(=O)Cn2cnc3c(N)ncnc32)C(=O)Cn2ccc(N)nc2=O)C(=O)Cn2cnc3c(=O)[nH]c(N)nc32)C(=O)Cn2cnc3c(N)ncnc32)C(=O)Cn2ccc(N)nc2=O)c(=O)[nH]c1=O`, the result in data set [1], in [2], in [6] and in [8] was inactive. For the same molecule, the Activity entry in [3], in [4], in [5] and in data set [7] was “Toxic” throughout.
On to `Cc1cn(CC(=O)N(CCNC(=O)CN(CCNC(=O)[C@H](CCCCN)N(CCNC(=O)[C@H](CCCCN)NC(=O)[C@H](CCCCN)NC(=O)[C@H](CCCCN)NC(=O)[C@H](CCCCN)NC(=O)[C@H](CCCCN)NC(=O)[C@H](CCCCN)NC(=O)[C@H](CCCCN)NC(=O)[C@@H](N)CCCCN)C(=O)Cn2cc(C)c(=O)[nH]c2=O)C(=O)Cn2ccc(N)nc2=O)CC(=O)NCCN(CC(=O)NCCN(CC(=O)NCCN(CC(=O)NCCN(CC(=O)NCCN(CC(=O)NCCN(CC(=O)NCCN(CC(=O)NCCN(CC(=O)NCCN(CC(=O)NCCN(CC(=O)NCCN(CC(=O)NCCN(CC(=O)NCCN(CC(=O)N[C@@H](CCCCN)C(N)=O)C(=O)Cn2cnc3c(N)ncnc32)C(=O)Cn2ccc(N)nc2=O)C(=O)Cn2cnc3c(N)ncnc32)C(=O)Cn2cc(C)c(=O)[nH]c2=O)C(=O)Cn2ccc(N)nc2=O)C(=O)Cn2cc(C)c(=O)[nH]c2=O)C(=O)Cn2cnc3c(N)ncnc32)C(=O)Cn2ccc(N)nc2=O)C(=O)Cn2cnc3c(N)ncnc32)C(=O)Cn2ccc(N)nc2=O)C(=O)Cn2cnc3c(=O)[nH]c(N)nc32)C(=O)Cn2cnc3c(N)ncnc32)C(=O)Cn2ccc(N)nc2=O)c(=O)[nH]c1=O`, for which the Activity result is “Non-toxic” in data set [9]; “Non-toxic” in [10]; “Non-toxic” in data set [11]; “Dose-dependent effect” in data set [12]; “Non-toxic” in data set [13]; “Non-toxic” in data set [14]. Moreover, the Activity entry in data set [15] is “Non-toxic”; in data set [16] it was “Non-toxic”; in data set [17], “Non-toxic”; in data set [18], “Non-toxic”; in [19], 70%; in data set [20], “Non-toxic”. The Activity entry in data set [21] was “Dose-dependent effect”; in [22], “Non-toxic”; in [23] it was “Non-toxic”; in data set [24] it was “Non-toxic”; in [25], 145%; in [27], 185%. The inhibition result in data set [26] was “inactive”.
